# Data from ChEMBL document CHEMBL2203216, “Fluoride enhances the activity of fungicides that destabilize cell membranes” (2012).
# Activity calls are given as the source filed them. The rule behind the calls is not given here. Numbered stars: 1 amine (or outer) side, 2 acyl side, 3 side chain; on linkers, the order of the positions; unused ones are H or OH. Bridge positions count the residues as written; N and C are the ends. Square brackets hold non-standard residues; d marks the D form. Peptide text beside a SMILES is read from it. * marks the point of attachment. Orn(4R-OH,5R-OH) = O=C([C@H](C[C@@H](O)[C@@H](O)N[*:3])N[*:1])[*:2]; hTyr(3S-OH,4S-OH) = N[C@H](C(=O)O)[C@H](O)[C@@H](O)c1ccc(O)cc1; Pro(3S-OH,4S-Me) = C[C@H]1CN[C@H](C(=O)O)[C@H]1O; Palmitoyl = CCCCCCCCCCCCCCCC(=O)*; Hyp = O=C(O)[C@@H]1C[C@@H](O)CN1
# Legend:
# Saccharomyces cerevisiae [1] = assay: Antifungal activity against Saccharomyces cerevisiae MYH 500 assessed as growth inhibition in presence of 80 mM sodium fluoride after 9 hrs; type: functional, organism-based
# How it was run: (§1)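 S. cerevisiae growth in liquid medium with amphotericin B over a concentration series, plus a fixed 30 mM or 80 mM of NaF, KCl or NaCl. Cultures were shaken at 30°C for 9 h.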
# Saccharomyces cerevisiae [2] = assay: Antifungal activity against Saccharomyces cerevisiae MYH 500 assessed as growth inhibition in presence of 30 mM sodium fluoride after 9 hrs; type: functional, organism-based; how it was run: as §1
# Aspergillus nidulans [3] = assay: Antifungal activity against Aspergillus nidulans ATCC 38163 assessed as growth inhibition in presence of 30 mM sodium fluoride after 24 hrs; type: functional, organism-based
# Saccharomyces cerevisiae [4] = assay: Potentiation of fluoride-induced antimicrobial effect against Saccharomyces cerevisiae MYH 500 assessed as increase in growth inhibition at 10 nM in presence of 30 to 100 mM sodium fluoride after 48 hrs; type: functional, organism-based
# How it was run: (§2)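 S. cerevisiae growth curves in liquid medium over 48 h. Amphotericin B was tested alone or at a fixed 10 nM or 20 nM with a range of sodium fluoride concentrations. Growth was followed as culture density.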
# Neurospora crassa [5] = assay: Antifungal activity against Neurospora crassa FGSC 2225 assessed as growth inhibition at 300 nM after 24 hrs; type: functional, organism-based
# How it was run: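 N. crassa, a filamentous fungus, was grown in liquid medium with amphotericin B for 24 h. Growth was scored visually in tubes, and the lowest concentration showing little or no visible growth was noted.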
# Saccharomyces cerevisiae [6] = assay: Potentiation of fluoride-induced antimicrobial effect against Saccharomyces cerevisiae MYH 500 assessed as increase in growth inhibition at 20 nM in presence of 30 to 100 mM sodium fluoride after 48 hrs; type: functional, organism-based; how it was run: as §2
# Saccharomyces cerevisiae [7] = assay: Antifungal activity against Saccharomyces cerevisiae MYH 500 assessed as growth inhibition in presence of 80 mM Kcl after 9 hrs; type: functional, organism-based; how it was run: as §1
# Neurospora crassa [8] = assay: Antifungal activity against Neurospora crassa FGSC 2225 assessed as growth inhibition in presence of 30 mM sodium fluoride after 24 hrs relative to untreated control; type: functional
# How it was run: (§3)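 Filamentous fungus grown in liquid medium tubes with fluoride plus a drug series. Growth was scored visually after 24 h. The endpoint was the lowest concentration tube showing little or no visible growth.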
# Saccharomyces cerevisiae [9] = assay: Antifungal activity against Saccharomyces cerevisiae MYH 500 assessed as growth inhibition at 300 nM after 48 hrs; type: functional, organism-based; how it was run: as §2
# Saccharomyces cerevisiae [10] = assay: Antifungal activity against Saccharomyces cerevisiae MYH 500 assessed as growth inhibition in presence of 30 mM sodium fluoride after 48 hrs relative to untreated control; type: functional
# Saccharomyces cerevisiae [11] = assay: Potentiation of fluoride-induced antimicrobial effect against Saccharomyces cerevisiae MYH 500 assessed as increase in growth inhibition at 10 nM in presence of 60 mM sodium fluoride after 48 hrs; type: functional, organism-based; how it was run: as §2
# Saccharomyces cerevisiae [12] = assay: Antifungal activity against Saccharomyces cerevisiae MYH 500 assessed as growth inhibition in presence of 80 mM NaCl after 9 hrs; type: functional, organism-based; how it was run: as §1
# Neurospora crassa [13] = assay: Antifungal activity against Neurospora crassa FGSC 2225 assessed as growth inhibition in presence of 10 mM sodium fluoride after 24 hrs relative to untreated control; type: functional; how it was run: as §3
# Saccharomyces cerevisiae [14] = assay: Antifungal activity against Saccharomyces cerevisiae MYH 500 assessed as growth inhibition in presence of 30 mM Kcl after 9 hrs; type: functional, organism-based; how it was run: as §1
# Saccharomyces cerevisiae [15] = assay: Antifungal activity against Saccharomyces cerevisiae MYH 500 assessed as growth inhibition in presence of 30 mM NaCl after 9 hrs; type: functional, organism-based; how it was run: as §1
# Saccharomyces cerevisiae [16] = assay: Antifungal activity against Saccharomyces cerevisiae MYH 500 at 30 to 70 nM after 48 hrs; type: functional, organism-based; how it was run: as §2
# Saccharomyces cerevisiae [17] = assay: Antifungal activity against Saccharomyces cerevisiae MYH 500 assessed as growth inhibition in presence of 80 mM sodium fluoride after 48 hrs relative to untreated control; type: functional
# Saccharomyces cerevisiae [18] = assay: Antifungal activity against Saccharomyces cerevisiae MYH 500 at 10 nM after 48 hrs; type: functional, organism-based; how it was run: as §2
# Aspergillus nidulans [19] = assay: Antifungal activity against Aspergillus nidulans ATCC 38163 assessed as growth inhibition in presence of 10 mM sodium fluoride after 24 hrs; type: functional, organism-based
# Saccharomyces cerevisiae [20] = assay: Antifungal activity against Saccharomyces cerevisiae MYH 500 assessed as growth inhibition at 3 mM in presence of 30 mM sodium fluoride after 24 hrs relative to untreated control; type: functional, organism-based
# Saccharomyces cerevisiae [21] = assay: Antifungal activity against Saccharomyces cerevisiae MYH 500 assessed as growth inhibition at 3 mM after 48 hrs; type: functional, organism-based
# Saccharomyces cerevisiae [22] = assay: Antifungal activity against Saccharomyces cerevisiae MYH 500 assessed as growth inhibition at 3 mM in presence of 30 mM sodium fluoride after 48 hrs relative to untreated control; type: functional
compound,measurement,setting,value
CCC(C)n1ncn(-c2ccc(N3CCN(c4ccc(OCC5COC(Cn6cncn6)(c6ccc(Cl)cc6Cl)O5)cc4)CC3)cc2)c1=O (centres undefined),growth inhibition (GI),Saccharomyces cerevisiae [1],inactive
same,growth inhibition (GI),Saccharomyces cerevisiae [2],inactive
CN(C/C=C/C#CC(C)(C)C)Cc1cccc2ccccc12,growth inhibition (GI),Saccharomyces cerevisiae [1],inactive
same,growth inhibition (GI),Saccharomyces cerevisiae [2],inactive
Cc1cccc(N(C)C(=S)Oc2ccc3ccccc3c2)c1,growth inhibition (GI),Saccharomyces cerevisiae [1],inactive
same,growth inhibition (GI),Saccharomyces cerevisiae [2],inactive
"CCCCCCCCCCCCCCCC(=O)N[C@H]1C[C@@H](O)[C@@H](O)NC(=O)[C@@H]2[C@@H](O)[C@@H](C)CN2C(=O)[C@H]([C@@H](C)O)NC(=O)[C@H]([C@H](O)[C@@H](O)c2ccc(O)cc2)NC(=O)[C@@H]2C[C@@H](O)CN2C(=O)[C@H]([C@@H](C)O)NC1=O (Palmitoyl-[Orn(4R-OH,5R-OH)]T[Hyp][hTyr(3S-OH,4S-OH)]T[Pro(3S-OH,4S-Me)]; lactam 1-C)",growth inhibition (GI),Saccharomyces cerevisiae [2],inactive
C[C@@H]1[C@H](O)[C@@H](C)/C=C/C=C/C=C/C=C/C=C/C=C/C=C/[C@H](O[C@@H]2O[C@H](C)[C@@H](O)[C@H](N)[C@@H]2O)C[C@@H]2O[C@](O)(C[C@@H](O)C[C@@H](O)[C@H](O)CC[C@@H](O)C[C@@H](O)CC(=O)O[C@H]1C)C[C@H](O)[C@H]2C(=O)O [AMPHOTERICIN B],growth inhibition (GI),Aspergillus nidulans [3],Active
same,growth inhibition (GI),Saccharomyces cerevisiae [4],Active
same,growth inhibition (GI),Neurospora crassa [5],inactive
same,growth inhibition (GI),Saccharomyces cerevisiae [6],Active
same,growth inhibition (GI),Saccharomyces cerevisiae [7],Active
same,fold change (FC),Neurospora crassa [8],10
same,growth inhibition (GI),Saccharomyces cerevisiae [9],Active
same,fold change (FC),Saccharomyces cerevisiae [10],10
same,growth inhibition (GI),Saccharomyces cerevisiae [11],Active
same,growth inhibition (GI),Saccharomyces cerevisiae [12],Active
same,fold change (FC),Neurospora crassa [13],4
same,growth inhibition (GI),Saccharomyces cerevisiae [14],Active
same,growth inhibition (GI),Saccharomyces cerevisiae [15],Active
same,Activity,Saccharomyces cerevisiae [16],inactive
same,fold change (FC),Saccharomyces cerevisiae [17],30
same,Activity,Saccharomyces cerevisiae [18],inactive
same,growth inhibition (GI),Aspergillus nidulans [19],Active
N=C(N)NCCC[C@@H]1NC(=O)[C@H](CCCNC(=N)N)NC(=O)[C@H](CCCNC(=N)N)NC(=O)[C@H](CCCNC(=N)N)NC(=O)[C@H](CCCNC(=N)N)NC(=O)[C@H](CCCNC(=N)N)NC(=O)[C@H](CCCNC(=N)N)NC1=O [NOVEXATIN],growth inhibition (GI),Saccharomyces cerevisiae [20],Active
same,growth inhibition (GI),Saccharomyces cerevisiae [21],Active
same,fold change (FC),Saccharomyces cerevisiae [22],>3
NYSTATIN,growth inhibition (GI),Saccharomyces cerevisiae [1],Active
same,growth inhibition (GI),Saccharomyces cerevisiae [2],Active
